The list is not random: actives were taken first. Their share in the collection is about 0.72%.
GSK3 alpha inh: inhibitors of human GSK-3 alpha kinase; hit rate 0.1% among 320,000; P49840; inhibition, % at 10 µM; ADP-Glo luminescence, 60 min;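 active = more than half of replicates show inhibition above 20%; inconclusive = some but at most half of replicates above 20% inhibition; inactive = no replicate shows inhibition above 20%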;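 also: GST-tagged GSK-3 alpha with peptide substrate and 25 µM ATP; 0% = DMSO neutral wells and 100% = GW8510 positive control wells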
GSK3beta inhib: blocks human GSK3beta kinase activity; P49841; GST-GSK3beta kinase, ADP-Glo luminescence, 60 min; stronger effect = lower value; activity score (negative = inhibition), % at 10 µM; hit rate 0.038% among 300,000;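 active = more than half of replicate wells score below -50%, meaning over 50% inhibition versus plate controls; inconclusive = some replicates but at most half score below -50%; inactive = no replicate scores below -50%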;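 also: 0% = median DMSO wells and -100% = median GW8510 positive control wells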
Target sequence (P49841 whole entry, looked up): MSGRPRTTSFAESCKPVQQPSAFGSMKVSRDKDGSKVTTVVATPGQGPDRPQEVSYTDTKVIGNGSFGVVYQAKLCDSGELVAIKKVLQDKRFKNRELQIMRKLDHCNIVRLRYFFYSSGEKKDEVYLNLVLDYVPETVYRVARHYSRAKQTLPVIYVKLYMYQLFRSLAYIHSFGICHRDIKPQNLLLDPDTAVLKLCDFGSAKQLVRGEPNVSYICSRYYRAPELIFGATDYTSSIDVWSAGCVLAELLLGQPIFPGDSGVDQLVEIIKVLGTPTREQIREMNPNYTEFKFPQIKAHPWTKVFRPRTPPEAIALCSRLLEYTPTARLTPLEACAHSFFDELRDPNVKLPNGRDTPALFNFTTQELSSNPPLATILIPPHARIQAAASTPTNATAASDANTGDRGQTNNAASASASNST
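Assay system: GST-fused GSK3beta enzyme, cell-free / Medium: Tris pH 7.5 buffer with MgCl2, DTT, BSA, heparin / Also added: peptide substrate plus 25 µM ATP (final) / Compound: 10 µM single point / Timing: kinase reaction with compound 60 min at room temperature / Detection: ADP-Glo luminescence / Benchmarks: DMSO neutral wells and GW8510 at 20 µM as positive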
AI-2 QS mod: modulators of Vibrio harveyi AI-2 quorum sensing system; Vibrio harveyi JMH597 AI-2 luminescence/OD600 ratio, 9 h; stronger effect = lower value; strain lacks LuxN and CqsS sensors; 0 = neutral-control median; activity change, % at 7.5 µM; hit rate 0.4% among 300,000; in the data active = activity change below about -75%, passing the limit was not always enough; inconclusive = no clear call, values can overlap the other calls;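 also: luminescence divided by OD600 gain over 9 h not by final OD600 alone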
STK33 inh: human STK33 kinase inhibition; purified STK33, MBP phosphorylation, ADP-Glo luminescence; inhibition, % at 10 µM; hit rate 0.073% among 320,000; AID 2661;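 active = inhibition at or above 25%, using the most active replicate where run in duplicate; inactive = inhibition below 25%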
CR mimetic SO: lowers age-related superoxide in aged yeast cells. superoxide response (% of plate mean), % at 10 µM. AID 2690. hit rate 0.18% among 330,000. S. cerevisiae aged cells, superoxide DHE fluorescence; stronger effect = lower value;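 active = superoxide response under a set limit, about three screen SD below normal, cut at about 65% in these data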;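 also: yeast aged for seven days with compound at 30 °C before DHE staining; 100% = average MFI of all compound-treated wells on the plate with controls excluded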
PolyA inh: inhibitors of polyadenylation in S. cerevisiae. hit rate 0.02% among 300,000. S. cerevisiae SKY197-pL101 polyadenylation reporter, beta-gal luminescence; efflux-impaired pdr1/pdr3 knockout yeast; score 100 = 6 SD above DMSO. activity score, % at 12 µM;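 active = lowest replicate activity score at least 50, where 100 means six control SD above control mean; inconclusive = lowest score under 50 but half or more replicates reach 50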;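 also: yeast exposed to compound for 9 h at 30 °C; higher score means more reporter readthrough which indicates perturbed polyadenylation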
The depositor's hits bear a star; ? = inconclusive; . = not tested or not shown.

SMILES	GSK3 alpha inh	GSK3beta inhib	AI-2 QS mod	STK33 inh	CR mimetic SO	PolyA inh
N/C(=N\OC(=O)Nc1ccccc1)c1ncc([N+](=O)[O-])s1	-1	-11	-88*	-1	109	-14
O=C(COC(=O)COc1ccccc1)Nc1ncc([N+](=O)[O-])s1	7	.	.	0	105	.
O=C(Oc1ccc2c(=O)c(Cl)coc2c1)c1cccnc1	2	3	34	-2	105	13
O=C(COC(=O)c1ccccc1C(=O)c1ccc(Cl)cc1)NC(c1ccccc1)c1ccccc1	-1	2	16	-1	86	11
O=C(Cn1cnc2nc3n(c2c1=O)CCC3)NCc1ccccc1	1	3	16	0	101	-8
CCCN1C=CC(=C2C(=O)c3ccccc3C2=O)C=C1	10	0	16	31*	103	24
CCN(CC)S(=O)(=O)c1ccc2c(c1)c(=O)c(C(=O)NCCc1ccccc1)cn2C	1	0	16	1	138	-13
N=c1n(Cc2ccc(Cl)cc2)c2ccccc2n1CC(O)COc1ccccc1 (stereo not given)	8	-7	22	-1	107	4
CCCCC1(c2ccc(F)cc2)NC(=O)N(CC(=O)N2CCN(C(=O)c3ccco3)CC2)C1=O (stereo not given)	1	4	8	-2	94	12
COCCn1c(C(C)C)nc2ccccc21	-4	-5	13	-2	94	0
O=C(CCNC(=O)c1ccc(Br)cc1)NC1CCCc2ccccc21 (stereo not given)	-1	-2	8	-1	99	7
COc1cc(NC(=O)c2cccnc2Sc2ccc(C)c(C)c2)cc(OC)c1OC	-1	3	36	-1	91	1
O=C1NC(=O)/C(=C\c2ccc(O)cc2O)S1	24	-13	38	36*	110	5
Cc1cc(C=C2C(=O)c3ccccc3C2=O)c(C)n1-c1cccc(C(=O)O)c1	-1	-1	44	43*	108	-7
O=C(CN1C(=O)CCC1=O)Nc1cccc2c1C(=O)NC2=O	98*	-80*	39	-1	103	0
CNC(=O)c1cc(Nc2nnc(C)c3ccccc23)ccc1OC	2	2	12	0	103	9
O=C(O)c1ccc(N/N=C/c2ccc(-c3ccccc3Cl)o2)cc1	5	-1	-95*	6	82	-13
O=C1NCCCc2c1oc1ccc(O)cc21	95*	-78*	26	80*	98	-3
C[C@H]1c2cccc(O)c2C(O)=C2C(=O)[C@]3(O)C(O)=C(C(N)=O)C(=O)[C@@H](N(C)C)C3[C@@H](O)C21 (stereo not given in full)	-2	1	-120*	0	114	14
CCC(C)C(Nc1ncnc2scc(-c3ccccc3)c12)C(=O)O (stereo not given)	-5	.	.	-1	101	-8
CC(C)CC(Nc1ncnc2scc(-c3ccccc3)c12)C(=O)O (stereo not given)	-3	2	34	-1	96	60*
C[C@H]1O[C@@H](n2cc(F)c(=O)[nH]c2=O)[C@H](O)[C@@H]1O	10	0	-83*	0	95	-7
Cc1ccc(S(=O)(=O)N2CCOC2CNC(=O)C(=O)NCc2ccccn2)cc1 (stereo not given)	6	3	11	0	116	21
COc1ccc(N2CCN(C(=O)c3ccc(SC)cc3OC)CC2)cc1	-2	2	29	0	94	-3
O=C(CC(=O)Nc1ccccc1F)Nc1ccccc1F	-1	6	7	0	94	-15
SMILES	GSK3 alpha inh	GSK3beta inhib	AI-2 QS mod	STK33 inh	CR mimetic SO	PolyA inh
O=C(CN1C(=O)NC2(CCOc3ccccc32)C1=O)NCc1ccccc1 (stereo not given)	-1	.	.	-2	101	.
Cc1ccc2[nH]cc(CCNC(=O)c3ccc4c(c3)OCO4)c2c1	-3	11	-80*	0	93	0
CCOC(=O)c1cnc2ccc(OC)cc2c1Nc1ccc(N2CCN(C)CC2)cc1	84*	-59*	10	0	99	-5
Cc1cccc(CSc2ccc(-c3ccco3)nn2)c1	-2	-4	-70	0	103	5
O=C(NCCc1cccnc1)c1cc(COc2ccc(F)cc2F)on1	-1	1	-76*	0	91	-11
CN(Cc1cccnc1)C(=O)c1cc(COc2ccc3c(c2)CCCC3)on1	-1	3	-80*	1	109	5
COc1ccc(C(=O)N/N=C/c2sc3ccccc3c2O)cc1	-4	1	-92*	1	69	-16
O=C(NCCc1ccc(Cl)cc1)c1cnccn1	1	-3	2	-1	104	0
COc1ccc2oc(=O)c(/C(C)=N/Nc3ccccc3)cc2c1	15	-6	14	-1	86	-14
CCOC(=O)/C=C/C(=O)Nc1nccs1	8	5	-91*	0	81	-5
CCOC(=O)C1=C(c2ccccc2)NC(N)=NC1c1ccc(OCc2ccc(C(=O)OC)cc2)cc1 (stereo not given)	.	-1	-92*	0	94	14
Cc1ccc(C(=O)n2c3ccccc3c3ccccc32)cc1	-5	1	4	-2	91	-19
Cn1nnc2cc(NC(=O)Nc3cccc(C(F)(F)F)c3)ccc21	-2	-1	-2	-2	98	7
O=C(Nc1ccccc1N1CCCC1)c1ccc([N+](=O)[O-])o1	12	-2	83	1	80	-11
CC1(C)CC(=O)c2c(O)c(-c3ccccc3)c(=O)n(-c3ccccc3)c2C1	0	0	17	0	112	-7
COc1ccc([C@H]2CC(=O)C=C(c3ccc(OC)c(F)c3)C2)cc1	-1	.	.	-1	113	.
Cc1ccc2[nH]cc(CCNC(=O)c3ccco3)c2c1	0	-2	14	0	116	5
Cc1cc(CN(C)Cc2c(C(=O)N3CCCCCCC3)nc3ccc(Cl)cn23)n[nH]1	-4	-2	7	-1	95	5
CCOC(=O)Cc1nnc(NC(=O)COc2ccc(C)cc2)s1	0	-1	13	27*	99	-13
Nc1nc(NCCCN2CCOCC2)nc(Nc2ccc(F)cc2)c1[N+](=O)[O-]	51*	12	8	0	98	-10
O=C(c1csc2c1CCCC2)n1cccn1	-3	-1	2	-1	60*	2
O=C(CN1CCN(c2ccccc2)CC1)Nc1cccc(C(F)(F)F)c1	-3	-1	10	-2	110	15
O=C(/C=C/c1cccc(Cl)c1)NCc1ccncc1	-1	1	-43	0	97	8
